From PubChem BioAssay
Sampled rows, rich in hits. Any-hit rate of the full collection: about 5.7%.
SKKanGAS inh – S. pyogenes SKKanGAS growth inhibitors in kanamycin, primary screen, streptokinase expression inhibitor project, SKKanGAS strain, BacTiter-Glo luminescence; 300,000 tested, 1.3% active; inhibition, % at 7.5 µM; 6 h;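 active = mean replicate score, as percent of positive control median, at least 50; inconclusive = mean below 50 but one replicate at or above 50; inactive = mean and every replicate below 50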;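 note: strain carries kanamycin resistance gene driven by streptokinase promoter and grows in 40 µg/ml kanamycin; loss of luminescence reflects streptokinase promoter inhibition or plain growth inhibition; 0% = median of DMSO wells and 100% = positive control at its reference dose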
CSC inhib – cancer stem cell viability inhibitors, primary screen, luminescence; cancer stem cell-like cells viability; inhibition, % at 7.5 µM; 300,000 tested, 1.1% active; in the data active = inhibition above about 75%; inconclusive = no clear call, values can overlap the other calls; tested in HMLE shEcad cells
Calb FLC – C. albicans growth inhibition with fluconazole, primary screen, CaCi-2 strain, Alamar Blue fluorescence. C. albicans CaCi-2 (fluconazole-resistant clinical isolate) + fluconazole, 48 h. growth inhibition, % (no concentration beside the values). 300,000 tested, 0.57% active. AID 1979, 2009;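 active = growth inhibition above about 58% in most replicates, limit read from the data, passing the limit was not always enough; inconclusive = exactly half the replicates above a set limit; inactive = most replicates below a set limit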;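 note: all wells also contain fluconazole at 8 µg/ml as a sub-toxic cotreatment; 0% = median of DMSO wells and 100% = median of geldanamycin control wells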
Mdm2-MdmX inh – inhibitors of human Mdm2-MdmX association, primary screen, cell-based, luminescence, split luciferase, SaOS-2, uHTS; AID 485346, 2010; SaOS-2 split-luciferase Mdm2/MdmX complementation; Protein Mdm4 (Homo sapiens) + E3 ubiquitin-protein ligase Mdm2 (Homo sapiens), …; inhibition, % at 8 µM; 330,000 tested, 3% active;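 active = inhibition of at least 50% at 8 µM in the primary screen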
Target sequence (O15151 whole entry, looked up): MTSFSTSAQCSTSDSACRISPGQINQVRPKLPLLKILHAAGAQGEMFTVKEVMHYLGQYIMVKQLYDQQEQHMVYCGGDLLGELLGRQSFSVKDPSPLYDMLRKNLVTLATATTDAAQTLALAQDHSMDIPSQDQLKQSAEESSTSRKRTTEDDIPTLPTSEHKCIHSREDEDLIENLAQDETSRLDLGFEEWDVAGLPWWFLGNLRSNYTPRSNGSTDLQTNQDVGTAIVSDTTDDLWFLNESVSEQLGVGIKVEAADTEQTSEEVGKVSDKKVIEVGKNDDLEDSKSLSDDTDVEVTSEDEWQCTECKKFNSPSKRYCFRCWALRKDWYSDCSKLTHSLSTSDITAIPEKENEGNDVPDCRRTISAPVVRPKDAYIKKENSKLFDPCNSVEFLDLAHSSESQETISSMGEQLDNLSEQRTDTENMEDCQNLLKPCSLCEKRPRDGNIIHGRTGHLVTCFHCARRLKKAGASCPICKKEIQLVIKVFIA
Target sequence (Q00987 whole entry, looked up): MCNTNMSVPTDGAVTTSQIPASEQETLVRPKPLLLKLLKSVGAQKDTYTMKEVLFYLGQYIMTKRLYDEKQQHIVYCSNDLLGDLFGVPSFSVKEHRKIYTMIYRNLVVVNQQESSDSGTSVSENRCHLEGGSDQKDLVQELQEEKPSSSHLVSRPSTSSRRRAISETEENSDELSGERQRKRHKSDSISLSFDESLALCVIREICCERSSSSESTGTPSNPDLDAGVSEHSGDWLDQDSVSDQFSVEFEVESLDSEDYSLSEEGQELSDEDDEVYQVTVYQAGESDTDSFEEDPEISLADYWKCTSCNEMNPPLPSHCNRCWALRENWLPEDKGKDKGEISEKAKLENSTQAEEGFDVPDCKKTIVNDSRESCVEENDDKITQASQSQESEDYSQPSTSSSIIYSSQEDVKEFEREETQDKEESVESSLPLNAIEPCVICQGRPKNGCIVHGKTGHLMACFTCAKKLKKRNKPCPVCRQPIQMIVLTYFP
Beta apoptosis – inhibitors of cytokine-induced beta cell apoptosis, primary screen, luminescence. INS-1E cytokine-induced death, ATP luminescence, 48 h; percent of positive-control rescue, neutral wells zero. 300,000 tested, 0.8% active. protection from apoptosis, % (concentration not given with the values);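 active = Every replicate reaches about 75%, or at least half do and their mean reaches it too, limit read from the data; inconclusive = At least half of replicates reach the limit but their mean does not; inactive = Under half of replicates reach the limit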;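 note: 0% = cytokine-treated negative control wells and 100% = positive control rescue; higher means more ATP so stronger rescue from cytokine killing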
T cruzi inh – inhibitors of intracellular T. cruzi growth, primary screen, luminescence, NIH3T3 host cells | inhibition, % (test concentration not listed) | AID 1885, 2009 | 300,000 tested, 1.4% active | T. cruzi beta-gal in NIH3T3, 90 h;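 active = mean inhibition across valid replicates above about 55%, limit read from the data; inconclusive = mean below that limit but half or more replicates reach it; inactive = mean below it, under half of replicates reach it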;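 note: signal also drops with host cell toxicity which is not excluded here; 0% = plate median of DMSO wells and 100% = zero luminescence signal; higher percent means less beta-gal luminescence so fewer parasites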
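Incubation – ≥90 h infection period, 3 h prior cell attachment · System – NIH/3T3 fibroblasts plus reporter T. cruzi · Doses – compound pinned at 50 nL/well, DMSO · Read-out basis – percent inhibition of parasite-derived β-gal signal · Signal – luminescent β-galactosidase signal after 60 min lysis · Also added – 5000 T. cruzi trypomastigotes/well · Medium – Low-serum DMEM with 2% FBS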
* hit, by the source's call; ? = inconclusive; / = no result given.

SMILES	SKKanGAS inh	CSC inhib	Calb FLC	Mdm2-MdmX inh	Beta apoptosis	T cruzi inh
C[C@@H]1CN([C@@H](C)CO)C(=O)c2cccc(NC(=O)Nc3ccc4c(c3)OCO4)c2O[C@H]1CN(C)S(=O)(=O)c1cn(C)cn1	/	2	/	-11	-6	/
Cc1cc(C)cc(Oc2ncnc3c2ncn3Cc2c(Cl)cccc2Cl)c1	6	/	-6	23	/	60*
COc1ccc(Cl)cc1NC(=O)COC(=O)C1CC(=O)N(Cc2ccccc2)C1 (stereo unspecified)	/	-10	/	14	-7	/
Cc1ccc2nc(Cl)c3cc(C(=O)NCCCN4CCCC4)sc3c2c1	4	33	14	10	-3	68*
Oc1c(N=NC(=S)Nc2ccccc2F)c2ccccc2n1Cc1ccccc1Cl	/	2	13	40	38	68*
COc1ccc(/C=C(/NC(=O)c2ccccc2)c2nc3ccc(Cl)cc3[nH]2)cc1OC	-2	8	70*	-22	5	6
O=C(NCC1COCCO1)c1cc(COc2ccc(F)cc2F)on1 (stereo unspecified)	4	4	8	6	/	-15
N#Cc1c(N2CCOCC2)nc(N2CCCCC2)c2c1CCN(C1CCCCC1)C2	2	2	6	7	5	71*
CC1CC(C)CN(C(=O)c2cc3cc(Br)cc(Br)c3o2)C1 (stereo unspecified)	43	89*	6	-88	9	28
CCOC(=O)C1=CN(Cc2ccco2)S(=O)(=O)NC1c1ccc(Br)cc1F (stereo unspecified)	/	/	/	-11	/	/
COC(=O)COc1ccc(S(=O)(=O)Nc2ccc3c(c2)OCCO3)cc1C	-5	-15	-4	26	-6	0
Cc1cc(C)nc(SCc2ccc(C(=O)NNC(=O)Nc3cccc(Cl)c3)cc2)n1	9	111*	4	/	-4	-7
Cc1nc(SCC(=O)Nc2cc(C)on2)c2c(=O)n(C)c(=O)n(C)c2n1	-3	-7	-4	1	3	-14
CCCN(CCC)CCNC(=O)c1cc2c(-c3ccc(Cl)cc3)nn(C)c2s1	0	102*	-3	24	53	53
COc1ccc(OCC(=O)NC(=S)Nc2ccc(N3CCOCC3)c(Cl)c2)cc1	68*	-10	-7	-6	/	-8
CC(O)CC(C(=O)NNc1ccccc1)C(=O)NNc1ccccc1 (stereo unspecified)	1	92*	?	-24	/	1
CCCCCCn1c(N2CCN(c3cccc(Cl)c3)CC2)nc2c1c(=O)[nH]c(=O)n2C	23	24	-6	47	-4	51
CC(=O)Oc1ccc2c(=O)c(-c3nc4ccccc4s3)coc2c1	10	84*	89*	-84	-1	-10
CCC(C)c1ccccc1NC(=O)COC(=O)c1ccc2[nH]c3c(c2c1)CCCC3 (stereo unspecified)	4	107*	-24	40	7	0
COc1ccc(CCNC(=O)COC(=O)C2CC2C)cc1OC (stereo unspecified)	/	/	/	-13	1	/
O=C(N/N=C/c1c[nH]c2ccccc12)C1CC1(c1ccccc1)c1ccccc1 (stereo unspecified)	60*	79*	-4	1	13	2
COc1ccc2c(c1)c(CC(=O)Nc1ccccc1OC)c(C)n2C(=O)c1ccc(Cl)cc1	3	4	-16	43	4	48
CCN(C(=O)COC(=O)CCNS(=O)(=O)c1ccccc1F)c1c(N)n(Cc2ccccc2)c(=O)[nH]c1=O	/	-6	/	-5	1	/
CCn1cc(C(=O)O)c(=O)c2cc(F)c(N3CCN(C(=O)Nc4ccccc4)CC3)cc21	35	-11	?	29	/	-6
Cc1ccc(C)c(-c2nnc(NC(=O)c3ccc([N+](=O)[O-])o3)o2)c1	80*	12	9	19	36	47
SMILES	SKKanGAS inh	CSC inhib	Calb FLC	Mdm2-MdmX inh	Beta apoptosis	T cruzi inh
O=C(Nc1ccc(Cl)c(Cl)c1)O/N=C/c1ccncc1	56*	75*	-3	11	17	-2
COc1ccc2c(c1)c(=O)oc1cc(OCC(=O)NC3CCCCC3)ccc12	12	-3	18	12	2	18
CC1CCN(C(=O)c2ccc(CNS(=O)(=O)c3ccc(C(C)(C)C)cc3)cc2)CC1	/	16	/	10	2	/
CCOC(=O)c1ccc(NC(=O)CCCN2C(=O)NC3(CCCC3)C2=O)cc1	/	/	/	19	0	/
CC(=O)Nc1ccc(S(=O)(=O)N2CCN(c3cc4c(cc3[N+](=O)[O-])n(C)c(=O)n4C)CC2)cc1	0	/	-5	26	-15	-22
CCCc1cc(=O)oc2c3c(c4c(c12)OC(C)(C)C=C4)OC(C)C(C)C3O (stereo unspecified)	21	-9	14	34	17	55*
c1ccc(CCn2nnnc2C(c2cccnc2)N2CCN(c3nc4ccccc4s3)CC2)cc1 (stereo unspecified)	14	18	15	30	7	60*
O=C(N/N=C/c1ccc([N+](=O)[O-])o1)c1cc2ccccc2o1	1	8	31	15	100*	64*
O=C(NCc1cccnc1)c1nc(-c2ccccc2)n(-c2ccccc2)n1	6	14	-1	-6	-1	-3
COc1cc2c(-c3ccc(O)cc3)nc3c(c(C)nn3-c3ccccc3)c2cc1OC	/	88*	/	/	53	/
CCOC(=O)c1ccc(COC(=O)c2ccc3c(c2)-c2ccccc2C3=O)cc1	8	10	?	-4	-2	-15
CC1(NC(=O)c2cc(Cl)nc3ccccc23)CCS(=O)(=O)C1 (stereo unspecified)	/	-12	/	17	-1	/
CCCSc1nnc(CSc2nc3ccccc3s2)n1-c1ccccc1	-17	86*	-10	7	44	53
COc1ccc(N2CCN(c3ncccc3C#N)CC2)cc1	-2	/	13	-3	1	-4
COc1ccc(NC(=O)c2cnn(-c3ccccc3)c2C)c(OC)c1	-7	-6	1	-31	-4	2
O=C(COCc1cc(-c2ccc3c(c2)OCO3)on1)N1CCN(c2cccc(C(F)(F)F)c2)CC1	11	119*	-2	13	-13	-2
Cn1c(N/N=C/c2c[nH]c3ccccc23)nc2ccccc21	29	-16	84*	-94	29	8
COC(=O)c1ccc(/C=C/c2ccc3cccc(OC)c3n2)cc1	?	3	-9	31	6	2
Clc1cccc(Nc2ncnc3c2cnn3-c2ccccc2)c1	64*	56	3	-20	/	17
COc1ccc(NC(=O)CN(C)C(=O)/C=C/c2cn(-c3ccccc3)nc2-c2ccc(F)cc2)cc1	63*	8	1	24	-1	17
CC1CCC(NC(=O)CCNC(=O)c2ccccc2)CC1 (stereo unspecified)	-5	-1	107*	6	-8	-8
Cc1cccc(N(CC(O)CON=C2c3ccccc3-c3ccccc32)S(C)(=O)=O)c1 (stereo unspecified)	4	5	-3	44	-2	60*
C(#Cc1c(-c2ccsc2)sc2ccccc12)c1ccsc1	/	33	/	-21	-4	/
Cc1c(C)n(Cc2ccccc2)c2ccc(C(=O)OCCN(C)C)cc12	-2	85*	-13	24	-2	35
O=C(Nc1nc2ccccc2s1)c1cccc(S(=O)(=O)N2CCc3ccccc32)c1	34	45	-6	1	18	26
